For orientation: Papp A→B means the apparent permeability from the apical to the basolateral side of a cell layer. A high value points to fast passage.

The subject of data set [1] is Human glioma T98G cells. Kind of data set: Dark cytotoxicity. It is filed as cell-based. The following applies: read-out: dark toxicity IC50, CellTiter Blue assay, concentrations up to 400 μM, overnight. For orientation: The colour change of resazurin is a common sign of viable cells or microbes.
Data set [2] relates to Human glioma T98G cells. In words: Time-dependent cellular uptake. The following applies: 10 μM, over 24 h. Format: cell-based. Summed up: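 T98G glioma cells (EMEM, 10% FBS) seeded 10 000/well, grown 36 h, then exposed to 10 μM test compound for 0, 1, 2, 4, 8, 24 h. After PBS wash, cells lysed in 0.25% Triton X-100/PBS; porphyrin fluorescence read at 415/650 nm. Cell number by CyQuant; uptake expressed as nM compound per cell.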

For the next data set, the system named is hCMEC/D3 cells. In words: In vitro BBB model permeability. Format: in vitro ADME, human. The settings on record: hCMEC/D3 monolayer, 1 mg/mL in HBSS, up to 60 min. Summed up:
(§1)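 hCMEC/D3 brain endothelial cells grown 48 h on 0.4 μm PET transwell inserts in EBM-2 with 5% FBS, hydrocortisone, ascorbic acid, lipid concentrate, HEPES, bFGF. Test compound or lucifer yellow reference (1 mg/mL in HBSS, pH 6.7–7.8) added apically; basolateral HBSS. 37 °C, 5% CO2; lower chamber sampled at 0, 30, 60 min (five replicates). Fluorescence 415/650 nm (LY 420/540); P by clearance principle.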

A short description of data set [3]: In vitro BBB model permeability. Format: in vitro ADME, human. Summed up:
as §1

In the case of “5,10,15,20-Tetra(p-carboranylmethylthiotetrafluorophenyl)porphyrin [Compound 1]”, in the data set with Human glioma T98G cells [1], the IC50 is greater than 400 µM. The “time-dependent uptake (in words)” value with Human glioma T98G cells [2] was “accumulated the fastest”. Further, the “Permeability coefficient P × 10^–6” value with hCMEC/D3 cells was 1.36 ± 0.04 × 10^–6 cm/s.
Regarding `N=C(N)NCCC[C@@H](NC(=O)[C@H](Cc1ccc(O)cc1)NC(=O)CCOCCOCCOCCNc1c(F)c(F)c(-c2c3nc(c(-c4c(F)c(F)c(SCC56BBBBC(BBB5)BBB6)c(F)c4F)c4ccc([nH]4)c(-c4c(F)c(F)c(SCC56BBBBC(BBB5)BBB6)c(F)c4F)c4nc(c(-c5c(F)c(F)c(SCC67BBBBC(BBB6)BBB7)c(F)c5F)c5ccc2[nH]5)C=C4)C=C3)c(F)c1F)C(=O)N[C@@H](Cc1ccccc1)C(=O)NCCC(N)=O` [Compound 8], the “time-dependent uptake (in words)” value with Human glioma T98G cells [2] is recorded as “had the least”. The Papp A→B in data set [3] worked out at 1.71 ± 0.06 ×10⁻⁶ cm/s.
As for lucifer yellow [LY, reference compound], the “Permeability coefficient P × 10^–6” value with hCMEC/D3 cells was 21.7 ± 0.30 × 10^–6 cm/s.
